Laboratory results published in article PMC3806199 (Nature communications, 2013).
Bridge positions count the residues as written; N and C are the ends. Ends that are not written are not given here.

How the values were obtained:
interscapular BAT = test: FDG PET/CT imaging of BAT metabolic activity; assay type: in vivo, mouse; conditions: versus cold-acclimated mice
BAT = test: NIR fluorescence imaging; assay type: in vivo, mouse; conditions: 100 nmol iv, 1 hr, IRDye800 conjugate
In short: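 Subjects were 6-week-old C57BL/6 males, n=3 per group, with experiments done twice. Mice were pre-housed at 6 °C or RT, with propranolol where indicated. IRDye800-conjugated test peptide or a control WAT-homing peptide was given i.v. and circulated 1 h. Interscapular BAT and i.p. WAT were resected and imaged by NIR fluorescence with 785 nm laser excitation. Data are mean ± s.e.m.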

Q: How did the “reduction in FDG uptake by BAT, warm-acclimation combined with propranolol treatment” value (interscapular BAT; propranolol ip 5 mg/kg) turn out when `CC(C)NCC(O)COc1cccc2ccccc12` (stereo not drawn) [propranolol] was run?
A: Its value is 4.1 fold.

Q: How did the “reduction in FDG uptake by BAT as a result of warm-acclimation” value (interscapular BAT) turn out when `OC[C@H]1O[C@@H](O)[C@H]([18F])[C@@H](O)[C@@H]1O` [FDG, fluorine-18 deoxyglucose] was run?
A: The value was 1.7 fold.

Q: CKGGRAKDC (disulfide 1-9 (inferred)) was tested. Which “accumulation in WAT and BAT (resected tissues)” value (BAT) did it give?
A: Its value is “accumulation in WAT, but not in BAT”.
